According to ChEMBL document CHEMBL4433213, “Investigation on 2',3'-O-Substituted ATP Derivatives and Analogs as Novel P2X3 Receptor Antagonists” (ACS Med Chem Lett, 2019):

Assays:
P2X purinoceptor 1 = biological target: T1, P2X purinoceptor 1 (Homo sapiens, UniProt P51575); assay: Antagonist activity at human P2X1R transfected in human 1321N1 cells assessed as inhibition of ATP-induced calcium influx; assay type: cell-based
T1 sequence (P51575 whole entry): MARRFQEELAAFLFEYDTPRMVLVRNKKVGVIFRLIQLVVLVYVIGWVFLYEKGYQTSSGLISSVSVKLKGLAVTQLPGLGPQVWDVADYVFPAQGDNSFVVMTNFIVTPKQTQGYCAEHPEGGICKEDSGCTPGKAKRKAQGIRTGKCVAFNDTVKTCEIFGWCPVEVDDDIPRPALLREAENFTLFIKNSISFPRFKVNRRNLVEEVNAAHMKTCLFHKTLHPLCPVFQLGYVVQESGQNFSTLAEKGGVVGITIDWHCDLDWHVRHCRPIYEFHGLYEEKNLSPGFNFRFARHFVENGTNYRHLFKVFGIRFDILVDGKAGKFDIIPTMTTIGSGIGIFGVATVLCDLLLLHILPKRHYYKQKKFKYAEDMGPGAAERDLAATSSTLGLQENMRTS
Method in brief: (§1)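 1321N1 astrocytoma cells stably expressing human P2X1, P2X2, P2X3 or P2X4 receptor. Calcium influx was induced by ATP at the EC80 for each subtype. Results are given as IC50 (μM) or % inhibition at the indicated concentration.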

[1] = biological target: T2, P2X purinoceptor 1 (Homo sapiens) (UniProt P51575); assay: Antagonist activity at human P2X1R transfected in human 1321N1 cells assessed as inhibition of ATP-induced calcium influx relative to control; assay type: cell-based; conditions: concentration not given here; method in brief: as §1
T2 sequence (whole entry): T1 sequence (P51575 whole entry)

P2X purinoceptor 2 = biological target: T3, P2X purinoceptor 2 (Homo sapiens, UniProt Q9UBL9); assay: Antagonist activity at human P2X2R transfected in human 1321N1 cells assessed as inhibition of ATP-induced calcium influx; assay type: cell-based; method in brief: as §1
T3 sequence (Q9UBL9 whole entry): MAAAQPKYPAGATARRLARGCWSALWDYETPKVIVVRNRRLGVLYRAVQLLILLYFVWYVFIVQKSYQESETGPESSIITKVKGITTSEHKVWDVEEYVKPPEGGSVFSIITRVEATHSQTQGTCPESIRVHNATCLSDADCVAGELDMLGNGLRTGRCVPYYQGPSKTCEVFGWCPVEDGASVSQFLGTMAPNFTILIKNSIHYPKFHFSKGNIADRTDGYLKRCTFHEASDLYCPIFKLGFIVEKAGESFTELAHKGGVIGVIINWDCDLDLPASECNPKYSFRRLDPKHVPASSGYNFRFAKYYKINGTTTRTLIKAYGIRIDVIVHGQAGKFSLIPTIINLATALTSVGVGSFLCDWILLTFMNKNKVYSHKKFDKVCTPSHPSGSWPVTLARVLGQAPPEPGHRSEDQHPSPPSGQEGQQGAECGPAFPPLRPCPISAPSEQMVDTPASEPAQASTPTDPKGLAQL

[2] = biological target: T4, P2X purinoceptor 2 (Homo sapiens) (UniProt Q9UBL9); assay: Antagonist activity at human P2X2R transfected in human 1321N1 cells assessed as inhibition of ATP-induced calcium influx relative to control; assay type: cell-based; conditions: concentration not given here; method in brief: as §1
T4 sequence (whole entry): T3 sequence (Q9UBL9 whole entry)

P2X purinoceptor 3 [3] = biological target: T5, P2X purinoceptor 3 (Homo sapiens, UniProt P56373); assay: Antagonist activity at human P2X3R transfected in human 1321N1 cells assessed as inhibition of ATP-induced calcium influx; assay type: cell-based; method in brief: as §1
T5 sequence (P56373 whole entry): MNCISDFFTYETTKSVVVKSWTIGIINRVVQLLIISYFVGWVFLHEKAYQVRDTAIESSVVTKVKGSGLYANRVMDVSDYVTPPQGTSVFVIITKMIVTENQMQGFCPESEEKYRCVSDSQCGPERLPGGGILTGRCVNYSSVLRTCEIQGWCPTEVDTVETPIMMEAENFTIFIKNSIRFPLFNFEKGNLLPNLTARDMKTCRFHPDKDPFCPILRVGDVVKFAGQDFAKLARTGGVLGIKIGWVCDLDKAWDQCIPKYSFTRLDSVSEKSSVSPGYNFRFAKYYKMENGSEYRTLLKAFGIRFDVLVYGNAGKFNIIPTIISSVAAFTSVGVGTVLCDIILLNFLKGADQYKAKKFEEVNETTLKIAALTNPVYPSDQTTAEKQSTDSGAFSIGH

[4] = biological target: T6, P2X purinoceptor 3 (Homo sapiens) (UniProt P56373); assay: Antagonist activity at human P2X3R transfected in human 1321N1 cells assessed as inhibition of ATP-induced calcium influx relative to control; assay type: cell-based; conditions: concentration not given here; method in brief: as §1
T6 sequence (whole entry): T5 sequence (P56373 whole entry)

P2X purinoceptor 4 = biological target: T7, P2X purinoceptor 4 (Homo sapiens, UniProt Q99571); assay: Antagonist activity at human P2X4R transfected in human 1321N1 cells assessed as inhibition of ATP-induced calcium influx; assay type: cell-based; method in brief: as §1
T7 sequence (Q99571 whole entry): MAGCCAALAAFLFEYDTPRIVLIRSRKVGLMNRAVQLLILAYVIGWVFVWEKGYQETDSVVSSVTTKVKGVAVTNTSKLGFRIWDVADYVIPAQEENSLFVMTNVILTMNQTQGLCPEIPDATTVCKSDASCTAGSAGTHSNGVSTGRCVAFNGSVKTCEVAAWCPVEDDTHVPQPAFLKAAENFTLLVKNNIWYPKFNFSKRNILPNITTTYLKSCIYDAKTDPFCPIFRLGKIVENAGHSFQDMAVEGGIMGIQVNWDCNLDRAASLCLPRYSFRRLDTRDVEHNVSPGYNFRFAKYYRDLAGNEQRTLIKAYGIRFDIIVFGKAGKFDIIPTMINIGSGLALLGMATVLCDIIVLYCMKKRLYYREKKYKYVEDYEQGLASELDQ

[5] = biological target: T8, P2X purinoceptor 4 (Homo sapiens) (UniProt Q99571); assay: Antagonist activity at human P2X4R transfected in human 1321N1 cells assessed as inhibition of ATP-induced calcium influx relative to control; assay type: cell-based; conditions: concentration not given here; method in brief: as §1
T8 sequence (whole entry): T7 sequence (Q99571 whole entry)

P2X purinoceptor 7 = biological target: T9, P2X purinoceptor 7 (Homo sapiens, UniProt Q99572); assay: Antagonist activity at human P2X7R transfected in human 1321N1 cells assessed as inhibition of Bz-ATP-induced calcium influx; assay type: cell-based
T9 sequence (Q99572 whole entry): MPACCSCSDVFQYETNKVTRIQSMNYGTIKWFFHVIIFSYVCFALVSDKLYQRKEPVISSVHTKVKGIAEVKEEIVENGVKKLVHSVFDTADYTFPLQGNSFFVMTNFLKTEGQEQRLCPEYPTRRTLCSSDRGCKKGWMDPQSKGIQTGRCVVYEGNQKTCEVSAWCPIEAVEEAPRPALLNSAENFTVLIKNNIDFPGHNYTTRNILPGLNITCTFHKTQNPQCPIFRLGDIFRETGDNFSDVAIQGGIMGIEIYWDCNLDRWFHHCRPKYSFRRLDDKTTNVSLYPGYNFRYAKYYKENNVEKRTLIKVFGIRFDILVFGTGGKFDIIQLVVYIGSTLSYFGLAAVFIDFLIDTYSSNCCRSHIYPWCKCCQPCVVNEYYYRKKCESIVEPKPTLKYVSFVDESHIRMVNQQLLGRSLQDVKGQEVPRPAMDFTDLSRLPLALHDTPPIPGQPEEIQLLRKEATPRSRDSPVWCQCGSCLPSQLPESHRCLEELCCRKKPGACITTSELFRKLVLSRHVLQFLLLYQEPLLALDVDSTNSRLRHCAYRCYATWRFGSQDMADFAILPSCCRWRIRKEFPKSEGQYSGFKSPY

[6] = biological target: T10, P2X purinoceptor 7 (Homo sapiens) (UniProt Q99572); assay: Antagonist activity at human P2X7R transfected in human 1321N1 cells assessed as inhibition of Bz-ATP-induced calcium influx relative to control; assay type: cell-based; conditions: concentration not given here
T10 sequence (whole entry): T9 sequence (Q99572 whole entry)

P2X purinoceptor 3 [7] = biological target: T11, P2X purinoceptor 3 (Mus musculus, UniProt Q3UR32); assay: Antagonist activity at P2X3R in mouse TG sensory neurons assessed as inhibition of P2X3R agonist alpha,beta-meATP-induced current at -65 mV holding potential by whole cell voltage clamp method
T11 sequence (Q3UR32 whole entry): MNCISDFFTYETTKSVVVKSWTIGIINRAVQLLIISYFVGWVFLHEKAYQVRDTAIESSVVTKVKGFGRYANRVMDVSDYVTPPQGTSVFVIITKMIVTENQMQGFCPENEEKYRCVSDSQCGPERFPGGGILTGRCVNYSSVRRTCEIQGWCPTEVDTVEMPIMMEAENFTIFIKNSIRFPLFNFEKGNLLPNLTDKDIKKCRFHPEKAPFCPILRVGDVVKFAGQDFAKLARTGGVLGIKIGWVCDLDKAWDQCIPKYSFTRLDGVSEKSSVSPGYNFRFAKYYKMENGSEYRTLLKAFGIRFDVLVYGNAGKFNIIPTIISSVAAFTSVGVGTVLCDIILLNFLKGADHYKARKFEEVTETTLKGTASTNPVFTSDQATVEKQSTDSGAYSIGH
Method in brief: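 Mouse trigeminal sensory neurons were recorded by whole-cell patch clamp. Test compound (0.001–10 μM) was applied before 10 μM α,β-meATP, and inhibition of the agonist-evoked P2X3 current was measured. IC50 was taken from concentration–inhibition curves. N = 5–6 cells.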

Homo sapiens [8] = species on record: Homo sapiens; assay: Selectivity ratio of IC50 for human P2X4R transfected in human […] 1321N1 cells to IC50 for human transfected in human 1321N1 cells; assay type: cell-based
Homo sapiens [9] = species on record: Homo sapiens; assay: Selectivity ratio of IC50 for human P2X7R transfected in human […] 1321N1 cells to IC50 for human transfected in human 1321N1 cells; assay type: cell-based
Homo sapiens [10] = species on record: Homo sapiens; assay: Selectivity ratio of IC50 for human P2X1R transfected in human […] 1321N1 cells to IC50 for human transfected in human 1321N1 cells; assay type: cell-based

| SMILES | IC50 (P2X purinoceptor 1) [µM] | inhibition [1] [%] | IC50 (P2X purinoceptor 2) [µM] | inhibition [2] [%] | IC50 (P2X purinoceptor 3 [3]) [µM] | inhibition [4] [%] | IC50 (P2X purinoceptor 4) [µM] | inhibition [5] [%] | IC50 (P2X purinoceptor 7) [µM] | inhibition [6] [%] | IC50 (P2X purinoceptor 3 [7]) [nM] | Ratio IC50 (Homo sapiens [8]) | Ratio IC50 (Homo sapiens [9]) | Ratio IC50 (Homo sapiens [10]) |
| --- | --- | --- | --- | --- | --- | --- | --- | --- | --- | --- | --- | --- | --- | --- |
| CC1(C)O[C@@H]2[C@H](O1)[C@@H](C(=O)N[C@@H](CCC(=O)O)C(=O)O)O[C@H]2n1cnc2c(N)ncnc21 | > 100 | 21 | > 100 | 6 | > 100 | 15 | > 100 | -6 | > 30 | -9 |  |  |  |  |
| Nc1ncnc2c1ncn2[C@@H]1O[C@H](COP(=O)(O)OP(=O)(O)OP(=O)(O)O)[C@H]2O[C@@H](c3ccccc3)O[C@H]21 | ≥ 10 | 44 | > 100 | 18 | 0.611 |  | 11 |  | 8.53 |  | 81 | 14 | 18 |  |
| Nc1ncnc2c1ncn2[C@@H]1O[C@H](COP(=O)(O)OP(=O)(O)OP(=O)(O)O)[C@H]2O[C@H](c3ccccc3)O[C@H]21 | > 100 | 27 | > 100 | 16 | 5.83 |  | 12.4 |  | > 100 | 21 | 211 |  |  |  |
| Nc1ncnc2c1ncn2[C@@H]1O[C@H](COP(=O)(O)OP(=O)(O)OP(=O)(O)O)[C@H]2OC3(CCCCC3)O[C@H]21 | 8.06 |  | > 100 | 20 | 0.883 |  | 29.6 |  | > 100 | 30 | 83 |  |  | 10 |
| CC1(C)O[C@@H]2[C@H](O1)[C@@H](COC(=O)c1cc(C(=O)O)c(C(=O)O)cc1C(=O)O)O[C@H]2n1cnc2c(N)ncnc21 | > 10 | 13 | > 10 | 30 | ≥ 100 | 56 | > 30 | 35 | > 30 |  |  |  |  |  |
